Measured values from ChEMBL document CHEMBL1140207, “A small molecule inhibitor, 1,2,4,5-benzenetetraamine tetrahydrochloride, targeting the y397 site of focal adhesion kinase decreases tumor growth” (J Med Chem, 2008).
Active and inactive are the calls of the source. The rule behind the calls is not given here.

Columns and labels:
C8161 = experiment: Cytotoxicity against human C8161 cells assessed as decrease in cell viability at 100 uM after 24 hrs by MTT assay; assay type: functional, cell-based
Outline: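 Cells from breast cancer and melanoma lines were exposed to compound for 24 h and viability was read by MTT assay. A reference FAK inhibitor served as the control.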

BT-474 [1] = experiment: Induction of apoptosis in human BT474 cells assessed as cleavage of 89 kDa PARP at 100 uM after 24 hrs by Western blotting; assay type: functional, cell-based
Outline: (§1)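 BT474 cells treated at various doses; lysates immunoblotted with PARP antibody, scoring cleaved 89 kDa fragment.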

BT-474 [2] = experiment: Induction of apoptosis in human BT474 cells assessed as cleavage of 89 kDa PARP at 1 uM after 24 hrs by Western blotting; assay type: functional, cell-based; outline: as §1
[3] = molecular target: Focal adhesion kinase 1 (Homo sapiens) (UniProt Q05397); experiment: Inhibition of total FAK autophosphorylation in human BT474 cells at 100 uM after 24 hrs by Western blotting; assay type: cell-based; conditions: BT-474
Chain of Focal adhesion kinase 1 (Homo sapiens) (Q05397 2-1052 limits assumed): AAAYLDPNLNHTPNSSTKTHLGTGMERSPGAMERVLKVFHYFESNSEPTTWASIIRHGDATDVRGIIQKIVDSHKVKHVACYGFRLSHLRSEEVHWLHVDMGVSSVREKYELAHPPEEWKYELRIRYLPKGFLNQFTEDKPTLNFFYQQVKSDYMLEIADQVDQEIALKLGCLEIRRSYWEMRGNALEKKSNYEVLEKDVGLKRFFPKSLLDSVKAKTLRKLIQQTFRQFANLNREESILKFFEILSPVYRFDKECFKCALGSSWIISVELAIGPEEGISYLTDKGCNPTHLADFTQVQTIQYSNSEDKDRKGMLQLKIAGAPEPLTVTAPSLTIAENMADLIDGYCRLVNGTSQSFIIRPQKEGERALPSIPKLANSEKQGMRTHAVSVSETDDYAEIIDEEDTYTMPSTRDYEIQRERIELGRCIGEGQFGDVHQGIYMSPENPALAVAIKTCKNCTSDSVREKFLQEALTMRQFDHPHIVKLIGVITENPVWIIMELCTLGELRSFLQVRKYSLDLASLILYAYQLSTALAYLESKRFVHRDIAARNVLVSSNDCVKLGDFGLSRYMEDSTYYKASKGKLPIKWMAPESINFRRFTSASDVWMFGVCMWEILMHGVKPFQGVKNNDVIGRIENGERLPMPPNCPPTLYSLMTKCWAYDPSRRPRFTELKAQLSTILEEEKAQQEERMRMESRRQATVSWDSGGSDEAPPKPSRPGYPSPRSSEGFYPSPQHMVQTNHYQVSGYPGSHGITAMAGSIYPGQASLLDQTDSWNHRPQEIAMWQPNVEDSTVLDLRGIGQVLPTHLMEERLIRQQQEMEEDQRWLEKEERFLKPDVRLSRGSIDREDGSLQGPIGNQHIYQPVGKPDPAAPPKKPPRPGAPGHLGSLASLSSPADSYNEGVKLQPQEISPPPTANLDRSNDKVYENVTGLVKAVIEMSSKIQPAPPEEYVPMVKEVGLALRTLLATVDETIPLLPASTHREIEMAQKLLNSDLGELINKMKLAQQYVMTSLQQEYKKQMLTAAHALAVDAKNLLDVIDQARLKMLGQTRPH
Outline: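 BT474 lysates immunoprecipitated with FAK antibody, blotted with phosphotyrosine antibody, then stripped and reprobed for FAK.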

[4] = molecular target: Focal adhesion kinase 1 (Homo sapiens) (UniProt Q05397); experiment: Inhibition of recombinant FAK domain (411 to 686 amino acids) without N terminal domain containing Y397 site at 1 uM
Outline: (§2)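 Commercial kinase profiling panel: recombinant enzymes (including FAK kinase domain 411-686 a.a.) tested with 1 μM compound, 10 μM ATP and kinase substrates; % inhibition versus untreated; mean ± SE of two independent experiments.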

HT-29 = experiment: Cytotoxicity against human HT-29 cells assessed as decrease in cell viability at 100 uM after 24 hrs by MTT assay; assay type: functional, cell-based
BT-474 [5] = experiment: Induction of necrosis in non-apoptotic human BT474 cells after 24 hrs by propidium iodide staining based Zeiss fluorescent microscope; assay type: functional, cell-based
Outline: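 BT474 cells treated at 10 and 100 μM, collected, stained 10 min with propidium iodide (10 μg/ml) for dead necrotic cells plus Hoechst (10 μg/ml) for nuclei; examined by fluorescence microscopy.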

[6] = molecular target: Focal adhesion kinase 1 (Homo sapiens) (UniProt Q05397); experiment: Inhibition of recombinant full length FAK autophosphorylation expressed in baculovirus by SDS-PAGE
Outline: (§3)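 In vitro autophosphorylation: 0.1 μg purified recombinant FAK or Pyk-2 with γ-32P-ATP and varying inhibitor doses, 10 min at room temperature; three independent experiments.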

Paxillin (Homo sapiens) [7] = molecular target: Paxillin (Homo sapiens) (UniProt P49023); experiment: Inhibition of paxillin-Y118 phosphorylation in human BT474 cells at 100 uM after 24 hrs by Western blotting; assay type: cell-based; conditions: BT-474
Chain of Paxillin (Homo sapiens) (P49023 whole entry): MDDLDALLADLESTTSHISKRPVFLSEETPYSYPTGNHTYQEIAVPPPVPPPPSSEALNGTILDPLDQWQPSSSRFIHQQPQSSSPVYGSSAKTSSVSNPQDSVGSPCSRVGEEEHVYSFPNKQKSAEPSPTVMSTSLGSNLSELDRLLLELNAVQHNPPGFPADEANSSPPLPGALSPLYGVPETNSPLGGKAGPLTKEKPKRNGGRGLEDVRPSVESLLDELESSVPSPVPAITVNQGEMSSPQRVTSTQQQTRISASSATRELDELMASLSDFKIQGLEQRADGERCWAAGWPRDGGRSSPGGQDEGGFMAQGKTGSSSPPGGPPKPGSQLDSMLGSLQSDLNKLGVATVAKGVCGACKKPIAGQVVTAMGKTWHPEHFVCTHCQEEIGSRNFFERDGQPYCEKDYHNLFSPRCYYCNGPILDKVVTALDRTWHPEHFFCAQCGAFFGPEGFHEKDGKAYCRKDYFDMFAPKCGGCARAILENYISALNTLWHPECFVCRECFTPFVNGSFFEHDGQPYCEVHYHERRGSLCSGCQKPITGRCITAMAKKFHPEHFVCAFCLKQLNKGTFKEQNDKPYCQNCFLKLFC
Outline: (§4)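 BT474 cells treated 100 μM for 24 h; Western blot with Y397-FAK and Y118-paxillin antibodies, total FAK, paxillin and β-actin as expression/loading references.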

BT-474 [8] = experiment: Effect on human BT474 cell survival assessed as cell detachment at 10 uM after 24 hrs by hemocytometer; assay type: functional
Outline: (§5)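 BT474 cells treated at a range of doses; detached cells counted on a hemacytometer; means ± standard errors of three independent experiments, versus untreated cells.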

BT-474 [9] = experiment: Inhibition of tumor growth in human BT474 cells xenografted in mouse assessed as reduction in tumor weight at 30 mg/kg administered daily for 5 days per week measured after 23 days; assay type: functional, organism-based; set-up: dose 30 mg/kg
Outline: (§6)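 BT474 cells injected subcutaneously into mice (5 per group); dosing at 30 mg/kg daily, 5 days per week, starting the day after injection; untreated mice as controls.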

A549 = experiment: Cytotoxicity against human A549 cells assessed as decrease in cell viability at 100 uM after 24 hrs by MTT assay; assay type: functional, cell-based
[10] = molecular target: Platelet-derived growth factor receptor alpha (Homo sapiens) (UniProt P16234); experiment: Inhibition of recombinant PDGFRa at 1 uM; outline: as §2
BT-474 [11] = experiment: Effect on human BT474 cell survival assessed as cell detachment at 100 uM after 24 hrs by hemocytometer; assay type: functional; outline: as §5
[12] = molecular target: PI3-kinase p110-delta/p85-alpha (Homo sapiens) (UniProt P27986+O00329); experiment: Inhibition of recombinant PI3 kinase p110delta/p85-alpha subunit at 1 uM; outline: as §2
[13] = Effect on human MCF10A cell survival assessed as cell detachment at 100 uM after 24 hrs by hemocytometer; assay type: ADME, cell-based; conditions: mcf-10a
Outline: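 Normal breast MCF10A cells were treated with a range of compound doses. Detached cells were counted on a hemacytometer, and values are means ± standard errors of three independent experiments.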

BT-474 [14] = experiment: Effect on human BT474 cell survival assessed as cell detachment at 50 uM after 24 hrs by hemocytometer; assay type: functional; outline: as §5
[15] = molecular target: Focal adhesion kinase 1 (Homo sapiens) (UniProt Q05397); experiment: Inhibition of FAK-Y397 phosphorylation in human BT474 cells at 100 uM by Western blotting; assay type: cell-based; conditions: BT-474, TDE = time-dependent effect
Outline: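 BT474 cells given 100 μM for 1–24 h; Y397-FAK and total FAK normalized to β-actin by densitometry, expressed relative to untreated; three independent experiments, mean ± SE.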

BT-474 [16] = experiment: Induction of apoptosis in human BT474 cells assessed as cleavage of 89 kDa PARP after 24 hrs by Western blotting
[17] = molecular target: Proto-oncogene tyrosine-protein kinase Src (Homo sapiens) (UniProt P12931); experiment: Inhibition of recombinant c-Src at 1 uM; outline: as §2
Chain of Proto-oncogene tyrosine-protein kinase Src (Homo sapiens) (P12931 2-536 limits assumed): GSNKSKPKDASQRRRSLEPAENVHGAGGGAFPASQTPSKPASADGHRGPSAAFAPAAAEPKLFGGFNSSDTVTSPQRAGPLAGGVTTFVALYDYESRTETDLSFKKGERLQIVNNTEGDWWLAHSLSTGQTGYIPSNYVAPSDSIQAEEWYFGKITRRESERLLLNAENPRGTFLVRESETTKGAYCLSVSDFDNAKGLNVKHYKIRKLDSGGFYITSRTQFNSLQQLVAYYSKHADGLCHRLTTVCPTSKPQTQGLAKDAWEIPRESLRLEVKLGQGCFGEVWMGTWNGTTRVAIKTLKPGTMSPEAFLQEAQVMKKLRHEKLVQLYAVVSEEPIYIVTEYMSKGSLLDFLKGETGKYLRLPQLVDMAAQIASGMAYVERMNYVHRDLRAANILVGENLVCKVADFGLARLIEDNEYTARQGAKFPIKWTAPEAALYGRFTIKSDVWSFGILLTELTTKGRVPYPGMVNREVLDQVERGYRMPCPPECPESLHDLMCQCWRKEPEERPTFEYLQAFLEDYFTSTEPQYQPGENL

Mus musculus [18] = experiment: Inhibition of tumor growth in human BT474 cells xenografted in mouse assessed as animal weight loss at 30 mg/kg administered daily for 5 days per week measured after 23 days; assay type: organism-based, BT-474; set-up: dose 30 mg/kg; conditions: in vivo, 552 h
Outline: (§7)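 BT474 breast cancer cells were injected subcutaneously into 5 mice. Dosing at 30 mg/kg started the day after injection and was given daily, 5 days per week. Five untreated mice served as controls.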

[19] = molecular target: RAF proto-oncogene serine/threonine-protein kinase (Homo sapiens) (UniProt P04049); experiment: Inhibition of recombinant c-RAF at 1 uM; outline: as §2
BT-474 [20] = experiment: Effect on human BT474 cell survival assessed as cell detachment after 24 hrs by hemocytometer; assay type: functional, cell-based; outline: as §5
T47D = experiment: Cytotoxicity against human T47D cells assessed as decrease in cell viability at 100 uM after 24 hrs by MTT assay; assay type: functional, cell-based
Outline: (§8)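 Cells given each compound at 100 μM for 24 h, then MTT viability assay; known FAK inhibitor 1a used as reference control.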

BT-474 [21] = experiment: Effect on human BT474 cell survival assessed as cell detachment at 100 to 200 uM after 24 hrs by hemocytometer; assay type: functional; outline: as §5
[22] = molecular target: Protein-tyrosine kinase 2-beta (Homo sapiens) (UniProt Q14289); experiment: Inhibition of recombinant Pyk2 at 1 uM; outline: as §2
Chain of Protein-tyrosine kinase 2-beta (Homo sapiens) (Q14289 whole entry, looked up): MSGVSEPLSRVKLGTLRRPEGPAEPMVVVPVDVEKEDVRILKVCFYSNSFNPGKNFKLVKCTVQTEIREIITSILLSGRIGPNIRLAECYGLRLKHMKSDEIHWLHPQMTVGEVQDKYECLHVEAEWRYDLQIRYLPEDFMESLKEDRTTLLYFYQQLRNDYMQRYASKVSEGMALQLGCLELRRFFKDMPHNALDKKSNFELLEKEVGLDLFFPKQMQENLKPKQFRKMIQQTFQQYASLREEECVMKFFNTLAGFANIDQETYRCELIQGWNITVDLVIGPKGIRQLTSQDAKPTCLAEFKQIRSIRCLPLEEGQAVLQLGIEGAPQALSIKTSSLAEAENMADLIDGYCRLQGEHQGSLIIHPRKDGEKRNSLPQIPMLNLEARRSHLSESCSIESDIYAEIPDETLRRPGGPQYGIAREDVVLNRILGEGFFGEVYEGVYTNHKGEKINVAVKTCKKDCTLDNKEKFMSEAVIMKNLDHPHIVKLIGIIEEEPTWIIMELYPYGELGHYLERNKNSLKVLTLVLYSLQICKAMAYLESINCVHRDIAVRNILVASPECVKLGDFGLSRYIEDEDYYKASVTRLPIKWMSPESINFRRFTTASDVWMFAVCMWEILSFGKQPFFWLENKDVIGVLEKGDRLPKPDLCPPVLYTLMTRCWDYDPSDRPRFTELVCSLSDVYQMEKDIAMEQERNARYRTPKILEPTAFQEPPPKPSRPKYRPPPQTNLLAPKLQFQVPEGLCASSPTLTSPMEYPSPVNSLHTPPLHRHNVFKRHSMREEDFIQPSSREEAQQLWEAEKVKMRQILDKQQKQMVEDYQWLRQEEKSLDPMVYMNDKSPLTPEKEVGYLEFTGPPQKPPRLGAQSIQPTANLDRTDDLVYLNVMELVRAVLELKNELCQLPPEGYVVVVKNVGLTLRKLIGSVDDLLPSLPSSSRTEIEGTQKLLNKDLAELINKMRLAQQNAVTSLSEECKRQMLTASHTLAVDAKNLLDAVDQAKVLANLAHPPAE

[23] = molecular target: Hepatocyte growth factor receptor (Homo sapiens) (UniProt P08581); experiment: Inhibition of recombinant Met at 1 uM; outline: as §2
[24] = molecular target: Epidermal growth factor receptor (Homo sapiens) (UniProt P00533); experiment: Inhibition of recombinant EGFR at 1 uM; outline: as §2
BT-474 [25] = experiment: Inhibition of human BT474 cells adhesion on collagen coated plates at 100 uM after 3 hrs by crystal violet staining
MCF7 = experiment: Cytotoxicity against human MCF7 cells assessed as decrease in cell viability at 100 uM after 24 hrs by MTT assay; assay type: functional, cell-based; outline: as §8
BT-474 [26] = experiment: Inhibition of human BT474 cells adhesion on collagen coated plates after 3 hrs by crystal violet staining
[27] = molecular target: Insulin-like growth factor 1 receptor (Homo sapiens) (UniProt P08069); experiment: Inhibition of recombinant IGF1R at 1 uM; outline: as §2
[28] = molecular target: Focal adhesion kinase 1 (Homo sapiens) (UniProt Q05397); experiment: Inhibition of recombinant full length FAK-mediated GST-paxillin […] expressed in baculovirus by SDS-PAGE
Outline: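 Purified recombinant FAK (0.1 μg) with GST-paxillin substrate, γ-32P-ATP and varying inhibitor doses, 10 min at room temperature.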

[29] = molecular target: Vascular endothelial growth factor receptor 3 (Homo sapiens) (UniProt P35916); experiment: Inhibition of VEGFR3 phosphorylation in human BT474 cells at 100 uM after 24 hrs by Western blotting; assay type: cell-based; conditions: BT-474
Chain of Vascular endothelial growth factor receptor 3 (Homo sapiens) (P35916 whole entry): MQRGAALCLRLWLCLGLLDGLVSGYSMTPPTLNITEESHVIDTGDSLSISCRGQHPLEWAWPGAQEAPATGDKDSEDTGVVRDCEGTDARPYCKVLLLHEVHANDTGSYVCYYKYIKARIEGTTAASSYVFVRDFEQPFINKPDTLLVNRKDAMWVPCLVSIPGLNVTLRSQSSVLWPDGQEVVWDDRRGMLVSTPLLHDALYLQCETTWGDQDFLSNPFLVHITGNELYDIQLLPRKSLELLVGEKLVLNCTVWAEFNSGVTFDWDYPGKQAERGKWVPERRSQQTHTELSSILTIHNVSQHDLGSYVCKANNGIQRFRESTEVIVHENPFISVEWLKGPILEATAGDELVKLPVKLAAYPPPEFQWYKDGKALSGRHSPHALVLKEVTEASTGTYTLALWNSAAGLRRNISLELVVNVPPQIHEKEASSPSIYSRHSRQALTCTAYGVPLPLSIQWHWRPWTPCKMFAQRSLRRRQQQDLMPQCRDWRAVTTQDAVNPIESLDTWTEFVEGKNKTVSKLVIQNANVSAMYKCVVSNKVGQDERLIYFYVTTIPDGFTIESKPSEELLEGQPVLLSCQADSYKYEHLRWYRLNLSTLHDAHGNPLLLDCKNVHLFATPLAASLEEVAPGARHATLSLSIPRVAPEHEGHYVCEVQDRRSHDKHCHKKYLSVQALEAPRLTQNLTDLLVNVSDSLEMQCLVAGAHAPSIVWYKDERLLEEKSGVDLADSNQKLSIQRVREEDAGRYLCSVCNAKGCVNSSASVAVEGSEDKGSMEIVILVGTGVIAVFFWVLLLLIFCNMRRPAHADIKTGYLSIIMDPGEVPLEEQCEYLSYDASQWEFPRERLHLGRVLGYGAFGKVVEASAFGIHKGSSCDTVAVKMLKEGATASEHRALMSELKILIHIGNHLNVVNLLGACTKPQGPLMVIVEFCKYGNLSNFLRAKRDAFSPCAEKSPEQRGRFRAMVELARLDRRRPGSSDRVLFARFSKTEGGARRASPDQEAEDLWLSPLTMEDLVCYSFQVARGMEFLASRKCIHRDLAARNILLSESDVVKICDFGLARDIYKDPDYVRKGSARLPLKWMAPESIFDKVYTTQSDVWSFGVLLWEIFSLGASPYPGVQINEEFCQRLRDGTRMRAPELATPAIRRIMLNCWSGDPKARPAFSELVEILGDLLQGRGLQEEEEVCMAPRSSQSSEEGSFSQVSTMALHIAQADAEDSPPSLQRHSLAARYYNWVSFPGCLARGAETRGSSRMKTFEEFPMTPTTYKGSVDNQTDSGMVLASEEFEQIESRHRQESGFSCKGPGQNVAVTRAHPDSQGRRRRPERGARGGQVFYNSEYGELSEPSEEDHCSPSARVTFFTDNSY

[30] = molecular target: Protein-tyrosine kinase 2-beta (Homo sapiens) (UniProt Q14289); experiment: Inhibition of recombinant full length Pyk2 autophosphorylation expressed in baculovirus by SDS-PAGE; outline: as §3
BT-474 [31] = experiment: Cytotoxicity against human BT474 cells assessed as decrease in cell viability after 24 hrs by MTT assay; assay type: functional, cell-based
Outline: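 BT474 breast cancer cells exposed to a range of doses for 24 h; viability by MTT; mean of triplicate determinations ± SD versus untreated cells.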

[32] = molecular target: Focal adhesion kinase 1 (Homo sapiens) (UniProt Q05397); experiment: Inhibition of FAK-Y397 phosphorylation in human BT474 cells at 100 uM after 24 hrs by Western blotting; assay type: cell-based; conditions: BT-474; outline: as §4
BT-474 [33] = experiment: Cytotoxicity against human BT474 cells assessed as decrease in cell viability at 100 uM after 24 hrs by MTT assay; assay type: functional, cell-based; outline: as §8
[34] = molecular target: Proto-oncogene tyrosine-protein kinase Src (Homo sapiens) (UniProt P12931); experiment: Inhibition of c-Src phosphorylation in human BT474 cells at 100 uM after 24 hrs by Western blotting; assay type: cell-based; conditions: BT-474
Mus musculus [35] = experiment: Inhibition of tumor growth in human BT474 cells xenografted in mouse assessed as animal death at 30 mg/kg administered daily for 5 days per week measured after 23 days; assay type: organism-based, BT-474; set-up: dose 30 mg/kg; conditions: in vivo, 552 h; outline: as §7
BT-474 [36] = experiment: Induction of apoptosis in human BT474 cells at 50 to 100 uM after 24 hrs by […] staining; assay type: functional
Outline: (§9)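 BT474 cells treated 24 h at various doses; apoptotic nuclei scored by Hoechst staining; means ± SD of four independent experiments versus untreated cells.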

[37] = molecular target: Vascular endothelial growth factor receptor 3 (Homo sapiens) (UniProt P35916); experiment: Inhibition of recombinant Flt4 at 1 uM; outline: as §2
[38] = molecular target: Protein-tyrosine kinase 2-beta (Homo sapiens) (UniProt Q14289); experiment: Inhibition of Pyk2-Y402 phosphorylation in human BT474 cells at 100 uM after 24 hrs by Western blotting; assay type: cell-based; conditions: BT-474
Outline: (§10)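 BT474 cells treated at different doses; Western blot for Y397-FAK then total FAK, plus Y402-Pyk-2; β-actin for loading.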

BT-474 [39] = experiment: Inhibition of tumor growth in human BT474 cells xenografted in mouse assessed as tumor volume at 30 mg/kg administered daily for 5 days per week measured after 23 days; assay type: functional, organism-based; set-up: dose 30 mg/kg; outline: as §6
BT-474 [40] = experiment: Induction of apoptosis in human BT474 cells assessed as presence of apoptotic nuclei at 100 uM after 24 hrs by […] staining; assay type: functional, cell-based; outline: as §9
Paxillin (Homo sapiens) [41] = molecular target: Paxillin (Homo sapiens) (UniProt P49023); experiment: Inhibition of paxillin phosphorylation in human BT474 cells at 100 uM after 24 hrs by Western blotting; assay type: cell-based; conditions: BT-474
[42] = molecular target: Focal adhesion kinase 1 (Homo sapiens) (UniProt Q05397); experiment: Inhibition of FAK-Y397 phosphorylation in human BT474 cells after 24 hrs by Western blotting; assay type: cell-based; conditions: BT-474; outline: as §10

## Brc1ccc(C[N+]23CN4CN(CN(C4)C2)C3)cc1
C8161
  Activity: Active

## Cl.Nc1cc(N)c(N)cc1N
BT-474 [1]
  Activity: inactive
BT-474 [2]
  Activity: inactive
[3]
  Activity: Active
[4]
  Activity: inactive
HT-29
  Activity: Active
BT-474 [5]
  Activity: Dose-dependent effect
[6]
  Activity: Dose-dependent effect
Paxillin (Homo sapiens) [7]
  Activity: Active
BT-474 [8]
  Activity: 8%
BT-474 [9]
  Activity: Active
A549
  Activity: Active
[10]
  Activity: inactive
BT-474 [11]
  Activity: 64%
[12]
  Activity: inactive
[13]
  Activity: 15%
BT-474 [14]
  Activity: 38%
[15]
  Activity: tde
BT-474 [16]
  Activity: Active
[17]
  Activity: inactive
Mus musculus [18]
  Activity: Non-toxic
[19]
  Activity: inactive
BT-474 [20]
  Activity: Dose-dependent effect
T47D
  Activity: Active
BT-474 [21]
  Activity: 64%
[22]
  Activity: inactive
[23]
  Activity: inactive
[24]
  Activity: inactive
BT-474 [25]
  Activity: Active
MCF7
  Activity: Active
BT-474 [26]
  Activity: Dose-dependent effect
[27]
  Activity: inactive
[28]
  Activity: Dose-dependent effect
[29]
  Activity: inactive
[30]
  Activity: inactive
BT-474 [31]
  Activity: Dose-dependent effect
C8161
  Activity: Active
[32]
  Activity: Active
BT-474 [33]
  Activity: Active
[34]
  Activity: inactive
Mus musculus [35]
  Activity: Non-toxic
BT-474 [36]
  Activity: <5%
[37]
  Activity: inactive
[38]
  Activity: inactive
BT-474 [39]
  Activity: Active
BT-474 [40]
  Activity: inactive
Paxillin (Homo sapiens) [41]
  Activity: Active
[42]
  Activity: Dose-dependent effect
